Converted amounts (≈) assume the structure as drawn.
Experiments:
Staphylococcus aureus [1] = assay: Bacteriostatic activity against hospital acquired methicillin-resistant and vancomycin-intermediate Staphylococcus aureus NRS18 infected in human THP-1 cells assessed as decrease in bacterial growth after 24 hrs at pH 5.5; type: functional
How it was run: (§1)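 Human THP-1 macrophages infected with each S. aureus strain. Cloxacillin added extracellularly at about 0.01× to 100× the broth MIC measured at pH 5.5, with gentamicin 0.5 mg/liter to stop extracellular growth. Incubated 24 h. CFU counted per mg cell protein as change from the post-phagocytosis inoculum, n = 3. Emin, Emax and EC50 from a Hill fit; static concentration by graphical interpolation.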

Staphylococcus aureus [2] = assay: Bacteriostatic activity against Panton-valentine leukocidin positive community acquired methicillin-resistant Staphylococcus aureus N4090440 infected in human THP-1 cells assessed as decrease in bacterial growth after 24 hrs at pH 5.5; type: functional; how it was run: as §1
Staphylococcus aureus [3] = assay: Antimicrobial activity against intracellular beta-lactamase negative methicillin-susceptible Staphylococcus aureus ATCC 25923 infected in activated human THP-1 cells assessed as decrease in bacterial growth after 24 hrs at pH 7.4; type: functional, organism-based; settings: ATCC 25923, THP-1, 24 h
How it was run: (§2)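 THP-1 cells activated by 24-h culture with phorbol myristate acetate 2 mg/liter, then infected like unactivated THP-1. Cloxacillin dose range in mg/liter for 24 h. CFU per mg cell protein relative to the original inoculum, n = 3. Emin and Emax extrapolated from a Hill fit (slope 1), with EC50 as total drug; static concentration by graphical interpolation.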

Staphylococcus aureus [4] = assay: Antimicrobial activity against Panton-valentine leukocidin positive community acquired methicillin-resistant Staphylococcus aureus N4090440 obtained from wound infection of patient infected in human THP-1 cells assessed as increase in bacterial count from original inoculum at low compound concentration after 24 hrs at pH 5.5; type: functional
How it was run: (§3)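 Bacteria phagocytosed by unactivated human THP-1 macrophages, then incubated 24 h with extracellular antibiotic at about 0.01× to 100× the pH 5.5 broth MIC. CFU per mg cell protein counted against the original inoculum, n = 3. A Hill-equation fit (slope factor 1) gave Emin and Emax, extrapolated to infinitely low and high concentration, and EC50. Static concentration was graphically interpolated.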

Staphylococcus aureus [5] = assay: (§4) Antimicrobial activity against hospital acquired methicillin-resistant and vancomycin-intermediate Staphylococcus aureus NRS126 obtained from bloodstream infection of patient infected in human THP-1 cells assessed as decrease in bacterial count from original inoculum at high compound concentration after 24 hrs at pH 5.5; type: functional; how it was run: as §3
Staphylococcus aureus [6] = assay: Antimicrobial activity against animal acquired methicillin-resistant Staphylococcus aureus N7112046 by broth microdilution method at pH 5.5; type: functional
Staphylococcus aureus [7] = assay: Antimicrobial activity against hospital acquired methicillin-resistant Staphylococcus aureus ATCC 33591 infected in human THP-1 cells assessed as decrease in bacterial count from original inoculum at high compound concentration after 24 hrs at pH 7.4; type: functional
[8] = Chemical stability of the compound assessed as compound remaining after 24 hrs PBS buffer by HPLC analysis at pH 5.5; type: physicochemical; settings: read-out: Activity
How it was run: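 Drug at 50 mg/liter initial concentration incubated 24 h at 37°C in buffered medium at pH 7.4 or 5.5. Remaining drug measured by HPLC signal disappearance; mobile phase 25 mM phosphate buffer pH 6.7 with acetonitrile (75:25).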

Staphylococcus aureus [9] = assay: Antimicrobial activity against animal acquired methicillin-resistant Staphylococcus aureus N7112046 infected in human THP-1 cells assessed as increase in bacterial count from original inoculum at low compound concentration after 24 hrs at pH 5.5; type: functional; how it was run: as §3
Staphylococcus aureus [10] = assay: Bacteriostatic activity against hospital acquired methicillin-resistant Staphylococcus aureus ATCC 33591 infected in human THP-1 cells assessed as decrease in bacterial growth after 24 hrs at pH 7.4; type: functional
How it was run: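 THP-1 macrophages, unactivated, infected with MRSA ATCC 33591. Cloxacillin over a range of extracellular concentrations (mg/liter) with a 24-h exposure. CFU per mg cell protein as change from the original inoculum, n = 3. Hill equation fitted with slope factor 1; static concentration (no change from inoculum) read by graphical interpolation.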

Staphylococcus aureus [11] = assay: Antimicrobial activity against Panton-valentine leukocidin positive community acquired methicillin-resistant Staphylococcus aureus N4090440 obtained from wound infection of patient by broth microdilution method at pH 5.5; type: functional
Staphylococcus aureus [12] = assay: Bacteriostatic activity against beta-lactamase negative methicillin-susceptible Staphylococcus aureus ATCC 25923 infected in human THP-1 cells assessed as decrease in bacterial growth after 24 hrs at pH 7.4; type: functional
Staphylococcus aureus [13] = assay: Antimicrobial activity against constitutive beta-lactamase negative methicillin-resistant Staphylococcus aureus COL NRS100 infected in human THP-1 cells assessed as decrease in bacterial growth after 24 hrs at pH 5.5; type: functional, organism-based; settings: COL NRS100, THP-1, 24 h; how it was run: as §3
Staphylococcus aureus [14] = assay: Antimicrobial activity against intracellular hospital acquired methicillin-resistant Staphylococcus aureus ATCC 33591 infected in human Calu3 cells assessed as increase in bacterial count from original inoculum at low compound concentration after 24 hrs at pH 7.4; type: functional, Calu-3
How it was run: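 Primary human skin keratinocytes or Calu-3 bronchial epithelial cells, given an inoculum of 5 × 10⁷ to 1 × 10⁸ bacteria/ml and 2 h for internalization. Post-phagocytosis load 1.5 × 10⁶ to 3.0 × 10⁶ CFU per mg cell protein. Cloxacillin dose range in mg/liter for 24 h, n = 3. Hill-derived Emin, Emax and EC50; static concentration interpolated.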

Staphylococcus aureus [15] = assay: Antimicrobial activity against Panton-valentine leukocidin positive community acquired methicillin-resistant Staphylococcus aureus N4090440 obtained from wound infection of patient by broth microdilution method at pH 7.4; type: functional
How it was run: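 Minimal inhibitory concentration by broth microdilution at pH 7.4, read in mg/liter. The MRSA genotype was confirmed by mecA PCR, and the SCCmec subgroup was assigned by multiplex PCR.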

Staphylococcus aureus [16] = assay: Bacteriostatic activity against intracellular beta-lactamase negative methicillin-susceptible Staphylococcus aureus ATCC 25923 infected in human Calu3 cells assessed as decrease in bacterial growth after 24 hrs at pH 7.4; type: functional, Calu-3
How it was run: (§5)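 Primary human skin keratinocytes or Calu-3 bronchial epithelial cells infected with MSSA ATCC 25923 at 5 × 10⁷ to 1 × 10⁸ bacteria/ml, 2 h internalization. Postphagocytosis inoculum 1.5 × 10⁶ to 3.0 × 10⁶ CFU/mg protein. Cloxacillin concentration range for 24 h; CFU/mg protein change vs. inoculum (n = 3). Hill fit gives Emin/Emax; static concentration by graphical interpolation.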

Staphylococcus aureus [17] = assay: Antimicrobial activity against intracellular hospital acquired methicillin-resistant Staphylococcus aureus ATCC 33591 infected in activated human THP-1 cells assessed as increase in bacterial count from original inoculum at low compound concentration after 24 hrs at pH 7.4; type: functional; how it was run: as §2
Staphylococcus aureus [18] = assay: Antimicrobial activity against Panton-valentine leukocidin positive community acquired methicillin-resistant Staphylococcus aureus N4042228 infected in human THP-1 cells assessed as decrease in bacterial count from original inoculum at high compound concentration after 24 hrs at pH 5.5; type: functional; how it was run: as §3
Staphylococcus aureus [19] = assay: as §4, with “VRS2” for “NRS126”, “wound, skin and soft tissue” for “bloodstream”; type: functional; how it was run: as §1
Staphylococcus aureus [20] = assay: Antimicrobial activity against hospital acquired methicillin-resistant Staphylococcus aureus ATCC 33591 infected in human THP-1 cells assessed as decrease in bacterial growth after 24 hrs at pH 7.4; type: functional, organism-based; settings: ATCC 33591, THP-1, 24 h
Staphylococcus aureus [21] = assay: Antimicrobial activity against intracellular beta-lactamase negative methicillin-susceptible Staphylococcus aureus ATCC 25923 infected in human keratinocytes assessed as decrease in bacterial count from original inoculum at high compound concentration after 24 hrs at pH 7.4; type: functional; how it was run: as §5

Cc1onc(-c2ccccc2Cl)c1C(=O)N[C@@H]1C(=O)N2[C@@H]1SC(C)(C)[C@@H]2C(=O)O [CLOXACILLIN]
Activity (Staphylococcus aureus [1]): 14.1 ×MIC
Activity (Staphylococcus aureus [2]): 17.4 ×MIC
EC50 (Staphylococcus aureus [3]): 0.43 µg/mL (≈ 0.986 µM)
log10cfu (Staphylococcus aureus [4]): 2.51
log10cfu (Staphylococcus aureus [5]): 0.69
MIC (Staphylococcus aureus [6]): 0.125 µg/mL (≈ 0.287 µM)
log10cfu (Staphylococcus aureus [7]): 0.55
remaining at 24 h [8]: 93.3%
log10cfu (Staphylococcus aureus [9]): 1.84
Activity (Staphylococcus aureus [10]): 0.9 mg/L
MIC (Staphylococcus aureus [11]): 0.03 µg/mL (≈ 0.0688 µM)
Activity (Staphylococcus aureus [12]): 0.6 mg/L
EC50 (Staphylococcus aureus [13]): 2.74 ×MIC
log10cfu (Staphylococcus aureus [14]): 2.39
MIC (Staphylococcus aureus [15]): 0.5 µg/mL (≈ 1.15 µM)
Activity (Staphylococcus aureus [16]): 1.6 mg/L
log10cfu (Staphylococcus aureus [17]): 2.15
log10cfu (Staphylococcus aureus [18]): 0.63
log10cfu (Staphylococcus aureus [19]): 0.78
EC50 (Staphylococcus aureus [20]): 0.26 µg/mL (≈ 0.596 µM)
log10cfu (Staphylococcus aureus [21]): 0.95

— ChEMBL document CHEMBL1649111, “Restoration of susceptibility of intracellular methicillin-resistant Staphylococcus aureus to beta-lactams: comparison of strains, cells, and antibiotics” (Antimicrob Agents Chemother, 2008)
